Results: ChEMBL document CHEMBL1122517, “2-Phenylindoles. Relationship between structure, estrogen receptor affinity, and mammary tumor inhibiting activity in the rat” (1984)
Where “and” joins values, the source holds several entries; their conditions need not be identical. Equal entries are not always repeated.

Legend:
[1] = molecular target: T1, Estrogen receptor (Mus musculus) (UniProt O08537+P19785); assay: Anti-uterotrophic activity in mice as uterus dry weight (mg)/body weight (g) *100 at 125 ug dose; assay type: functional, tissue-based
Procedure, shortened: (§1)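 Immature female NMRI mice, 19 days old, groups of 10, given sc injections on 3 consecutive days. Each injection held 0.4 μg estrone plus the indole dose per animal, in olive oil (50 μL). Killed 24 h after the last injection. Uteri were fixed in Bouin solution, washed, and dried 24 h at 100 °C. Read-out was uterine dry weight (mg)/body weight (g) × 100, mean ± SD.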

[2] = molecular target: T1, Estrogen receptor (Mus musculus); assay: Anti-uterotrophic activity in mice as uterus dry weight (mg)/body weight (g) *100 at 1 ug dose; assay type: functional, tissue-based; procedure, shortened: as §1
[3] = molecular target: T1, Estrogen receptor (Mus musculus); assay: Anti-uterotrophic activity in mice as uterus dry weight (mg)/body weight (g) *100 at 25 ug dose; assay type: functional, tissue-based; procedure, shortened: as §1
[4] = molecular target: T1, Estrogen receptor (Mus musculus); assay: Anti-uterotrophic activity in mice as uterus dry weight (mg)/body weight (g) *100 at 5 ug dose; assay type: functional, tissue-based; procedure, shortened: as §1
[5] = molecular target: T1, Estrogen receptor (Mus musculus); assay: Uterotrophic activity in mice as uterus dry weight (mg)/body weight (g) *100 at 125 ug dose; assay type: functional, tissue-based
Procedure, shortened: (§2)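 Immature 19-day-old female NMRI mice, groups of 10. Compound dose per animal in olive oil (50 µL) sc on 3 consecutive days. Mice were killed 24 h after the last injection. Uteri were Bouin-fixed 20 h, cleaned, washed with alcoholic LiCl, and dried at 100 °C for 24 h. Effect = uterine dry weight (mg)/body weight (g) ×100; mean ± SD.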

[6] = molecular target: T1, Estrogen receptor (Mus musculus); assay: Uterotrophic activity in mice as uterus dry weight (mg)/body weight (g) *100 at 1 ug dose; assay type: functional, tissue-based; procedure, shortened: as §2
[7] = molecular target: T1, Estrogen receptor (Mus musculus); assay: Uterotrophic activity in mice as uterus dry weight (mg)/body weight (g) *100 at 25 ug dose; assay type: functional, tissue-based; procedure, shortened: as §2
[8] = molecular target: T1, Estrogen receptor (Mus musculus); assay: Uterotrophic activity in mice as uterus dry weight (mg)/body weight (g) *100 at 5 ug dose; assay type: functional, tissue-based; procedure, shortened: as §2
[9] = species: Rattus norvegicus; assay: Change in DMBA-induced mammary carcinoma tumor area in rats at 4 mg dose; assay type: functional
Procedure, shortened: (§3)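 Female Sprague-Dawley rats got one 20 mg DMBA dose by gavage at 50 days old and were palpated twice weekly from day 30. Rats were randomized once tumor area exceeded 140 mm². Dose (per kg) was given sc in olive oil, once daily Monday to Thursday and doubled on Friday. Tumor area was taken from caliper measurements of two perpendicular axes, twice weekly. Change per animal is given as median % and range.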

[10] = species: Rattus norvegicus; assay: Change in DMBA-induced mammary carcinoma tumor area in rats at 4 mg dose; -100-47; assay type: functional; procedure, shortened: as §3
[11] = species: Rattus norvegicus; assay: Change in body weight of DMBA-induced mammary carcinoma tumor bearing rats at 4 mg dose; assay type: functional
Procedure, shortened: (§4)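 DMBA-induced tumor-bearing Sprague-Dawley rats (20 mg DMBA by gavage at 50 days old), randomized when tumor area exceeded 140 mm². Dose per kg was given sc in olive oil, single dose daily Monday to Thursday, double dose Friday. Body weight was measured twice weekly. Read-out was % change in body weight.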

[12] = molecular target: T1, Estrogen receptor (Mus musculus); assay: Percentage inhibition of uterotrophic activity at 125 ug dose; assay type: functional
Procedure, shortened: (§5)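 Antiuterotrophic test in immature 19-day-old female NMRI mice (n=10), dosed sc on 3 consecutive days with 0.4 µg estrone per animal per day plus compound in olive oil. Uterine dry weight/body weight ×100 was read 24 h after the last dose. Inhibition % = 100 − [(E_S,T − E_V)/(E_S − E_V)]×100.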

[13] = molecular target: T1, Estrogen receptor (Mus musculus); assay: Percentage inhibition of uterotrophic activity at 5 ug dose; assay type: functional; procedure, shortened: as §5
[14] = species: Rattus norvegicus; assay: Partial remission (%) of DMBA-induced mammary carcinoma tumors in rats at 4 mg dose; assay type: functional
Procedure, shortened: (§6)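 Female Sprague-Dawley rats, 50 days old, given a single 20 mg DMBA dose in 1 mL olive oil by gavage. Rats were palpated twice weekly from day 30, and those without tumors by day 70 were discarded. Rats were randomized once tumor area exceeded 140 mm². Drug dose was per kg in olive oil (1 mL/kg) sc, single dose Mon–Thu and double dose Fri. Tumor area (caliper, two perpendicular axes) and body weight were measured twice weekly.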

[15] = species: Rattus norvegicus; assay: Percent unchanged DMBA-induced mammary carcinoma tumors in rats at 4 mg dose; assay type: functional; procedure, shortened: as §6
[16] = species: Rattus norvegicus; assay: Number of DMBA-induced mammary carcinoma tumors in rats at 4 mg dose; assay type: functional
Procedure, shortened: (§7)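 DMBA-induced tumors in Sprague-Dawley rats, entered when tumor area exceeded 140 mm². Dose per kg was given sc in olive oil, daily Monday to Thursday with a double dose Friday. Tumors were measured by calipers twice weekly. Tumor number was counted at the start of the test. Complete remission meant the tumor was no longer palpable. Partial remission meant reduction to ≤50% of initial size. New tumor appearance was recorded.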

[17] = species: Rattus norvegicus; assay: Formation of new DMBA-induced mammary carcinoma tumors in rats at 4 mg dose; assay type: functional; procedure, shortened: as §7
[18] = species: Rattus norvegicus; assay: Percent progressive DMBA-induced mammary carcinoma tumors in rats at 4 mg dose; assay type: functional; procedure, shortened: as §6
[19] = molecular target: T1, Estrogen receptor (Mus musculus); assay: Percentage inhibition of uterotrophic activity at 25 ug dose; assay type: functional; procedure, shortened: as §5
[20] = molecular target: T1, Estrogen receptor (Mus musculus); assay: Percentage inhibition of uterotrophic activity at 1 ug dose; assay type: functional; procedure, shortened: as §5
[21] = species: Rattus norvegicus; assay: Complete remission (%) of DMBA-induced mammary carcinoma tumors in rats at 4 mg dose; assay type: functional; procedure, shortened: as §7
[22] = species: Rattus norvegicus; assay: Change in DMBA-induced mammary carcinoma tumor area in rats at 5.1 mg dose; assay type: functional; procedure, shortened: as §3
[23] = species: Rattus norvegicus; assay: Change in DMBA-induced mammary carcinoma tumor area in rats at 5.1 mg dose; -44-333; assay type: functional; procedure, shortened: as §3
[24] = species: Rattus norvegicus; assay: Change in body weight of DMBA-induced mammary carcinoma tumor bearing rats at 1.7 mg dose; assay type: functional; procedure, shortened: as §4
[25] = species: Rattus norvegicus; assay: Change in body weight of DMBA-induced mammary carcinoma tumor bearing rats at 5.1 mg dose; assay type: functional; procedure, shortened: as §4
[26] = species: Rattus norvegicus; assay: Change in DMBA-induced mammary carcinoma tumor area in rats at 1.7 mg dose; assay type: functional; procedure, shortened: as §3
[27] = species: Rattus norvegicus; assay: Change in DMBA-induced mammary carcinoma tumor area in rats at 1.7 mg dose; 318-1054; assay type: functional; procedure, shortened: as §3
[28] = species: Rattus norvegicus; assay: Complete remission (%) of DMBA-induced mammary carcinoma tumors in rats at 5.1 mg dose; assay type: functional; procedure, shortened: as §7
[29] = species: Rattus norvegicus; assay: Percent unchanged DMBA-induced mammary carcinoma tumors in rats at 5.1 mg dose; assay type: functional; procedure, shortened: as §6
[30] = species: Rattus norvegicus; assay: Percent unchanged DMBA-induced mammary carcinoma tumors in rats at 1.7 mg dose; assay type: functional; procedure, shortened: as §6
[31] = species: Rattus norvegicus; assay: Number of DMBA-induced mammary carcinoma tumors in rats at 1.7 mg dose; assay type: functional; procedure, shortened: as §7
[32] = species: Rattus norvegicus; assay: Number of DMBA-induced mammary carcinoma tumors in rats at 5.1 mg dose; assay type: functional; procedure, shortened: as §7
[33] = species: Rattus norvegicus; assay: Formation of new DMBA-induced mammary carcinoma tumors in rats at 5.1 mg dose; assay type: functional; procedure, shortened: as §7
[34] = species: Rattus norvegicus; assay: Formation of new DMBA-induced mammary carcinoma tumors in rats at 1.7 mg dose; assay type: functional; procedure, shortened: as §7
[35] = species: Rattus norvegicus; assay: Percent progressive DMBA-induced mammary carcinoma tumors in rats at 5.1 mg dose; assay type: functional; procedure, shortened: as §6
[36] = species: Rattus norvegicus; assay: Partial remission (%) of DMBA-induced mammary carcinoma tumors in rats at 1.7 mg dose; assay type: functional; procedure, shortened: as §7
[37] = species: Rattus norvegicus; assay: Percent progressive DMBA-induced mammary carcinoma tumors in rats at 1.7 mg dose; assay type: functional; procedure, shortened: as §6
[38] = species: Rattus norvegicus; assay: Partial remission (%) of DMBA-induced mammary carcinoma tumors in rats at 5.1 mg dose; assay type: functional; procedure, shortened: as §6

T1 sequence (O08537 whole entry, looked up): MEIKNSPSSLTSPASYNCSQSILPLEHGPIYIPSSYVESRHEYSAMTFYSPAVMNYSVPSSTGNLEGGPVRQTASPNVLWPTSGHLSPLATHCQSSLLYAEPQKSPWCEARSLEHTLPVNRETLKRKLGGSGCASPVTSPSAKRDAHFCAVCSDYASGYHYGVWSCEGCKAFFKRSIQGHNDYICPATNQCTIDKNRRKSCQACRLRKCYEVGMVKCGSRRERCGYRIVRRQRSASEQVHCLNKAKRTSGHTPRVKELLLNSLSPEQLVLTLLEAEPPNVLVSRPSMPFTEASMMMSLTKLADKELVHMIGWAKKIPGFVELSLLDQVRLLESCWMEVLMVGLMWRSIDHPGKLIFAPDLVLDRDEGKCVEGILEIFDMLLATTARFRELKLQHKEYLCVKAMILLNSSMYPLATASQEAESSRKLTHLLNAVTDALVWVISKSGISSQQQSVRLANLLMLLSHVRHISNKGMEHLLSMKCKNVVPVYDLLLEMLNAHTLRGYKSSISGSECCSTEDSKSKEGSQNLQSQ
T1 sequence (P19785 whole entry, looked up): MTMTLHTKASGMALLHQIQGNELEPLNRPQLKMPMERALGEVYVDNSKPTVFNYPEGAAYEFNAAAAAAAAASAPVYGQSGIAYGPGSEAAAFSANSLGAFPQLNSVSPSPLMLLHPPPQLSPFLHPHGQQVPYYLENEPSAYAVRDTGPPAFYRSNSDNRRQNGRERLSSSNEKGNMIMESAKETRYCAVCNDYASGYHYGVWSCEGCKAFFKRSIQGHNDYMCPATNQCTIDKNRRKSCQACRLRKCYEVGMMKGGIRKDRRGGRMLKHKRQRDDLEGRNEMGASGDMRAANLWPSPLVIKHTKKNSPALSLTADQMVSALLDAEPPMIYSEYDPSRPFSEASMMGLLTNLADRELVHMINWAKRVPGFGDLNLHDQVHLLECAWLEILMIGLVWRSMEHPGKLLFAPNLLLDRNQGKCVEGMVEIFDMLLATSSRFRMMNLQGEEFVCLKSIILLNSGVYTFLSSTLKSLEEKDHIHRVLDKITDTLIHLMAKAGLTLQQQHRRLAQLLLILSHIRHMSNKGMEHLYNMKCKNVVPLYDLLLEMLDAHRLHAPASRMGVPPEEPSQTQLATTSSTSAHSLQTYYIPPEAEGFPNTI

Q: How did the Anti-uterotrophic effect [1] turn out when `CCc1c(-c2ccc(OC(C)=O)cc2)n(C)c2cc(OC(C)=O)ccc12` was run?
A: 34.7

Q: What about the Anti-uterotrophic effect [2] of the same compound?
A: 47.6

Q: And the Anti-uterotrophic effect [3]?
A: 33.5

Q: What about the Anti-uterotrophic effect [4] of the same compound?
A: 48.8

Q: What about the Uterotrophic effect [5] of the same compound?
A: 30

Q: What about the Uterotrophic effect [6] of the same compound?
A: 13.2

Q: What about the Uterotrophic effect [7] of the same compound?
A: 20.4

Q: What about the Uterotrophic effect [8] of the same compound?
A: 16.2

Q: And the “Change of tumor area” value [9]?
A: -88%

Q: And the “Change of tumor area” value [10]?
A: -100%

Q: And the “Change of body weight” value [11]?
A: -7%

Q: And the inhibition [12]?
A: 52%

Q: And the inhibition [13]?
A: 14%

Q: What about the Partial remission [14] of the same compound?
A: 29%

Q: And the Static tumors [15]?
A: 21%

Q: And the No. of tumors [16]?
A: 18

Q: And the New tumors [17]?
A: 10

Q: What about the Progressed tumors [18] of the same compound?
A: 7%

Q: And the inhibition [19]?
A: 56%

Q: And the inhibition [20]?
A: 17%

Q: And the Complete remission [21]?
A: 43%

Q: With `CC(=O)Oc1ccc(-c2c(C)c3cc(OC(C)=O)ccc3n2C)cc1` as the compound, how does the Anti-uterotrophic effect [1] read?
A: 28.8

Q: And the Anti-uterotrophic effect [2]?
A: 40

Q: What about the Anti-uterotrophic effect [3] of the same compound?
A: 36.6

Q: What about the Anti-uterotrophic effect [4] of the same compound?
A: 39.2

Q: And the Uterotrophic effect [5]?
A: 20.9

Q: And the Uterotrophic effect [6]?
A: 13.7

Q: What about the Uterotrophic effect [7] of the same compound?
A: 16.1

Q: And the Uterotrophic effect [8]?
A: 14.6

Q: And the “Change of tumor area” value [22]?
A: 9% and 18%

Q: What about the “Change of tumor area” value [23] of the same compound?
A: -44%

Q: And the “Change of body weight” value [24]?
A: 2%

Q: What about the “Change of body weight” value [25] of the same compound?
A: 0%

Q: What about the “Change of tumor area” value [26] of the same compound?
A: 577%

Q: What about the “Change of tumor area” value [27] of the same compound?
A: 318%

Q: What about the Complete remission [28] of the same compound?
A: 32%

Q: What about the inhibition [12] of the same compound?
A: 62%

Q: What about the inhibition [13] of the same compound?
A: 35%

Q: And the Static tumors [29]?
A: 19%

Q: What about the Static tumors [30] of the same compound?
A: 15%

Q: And the No. of tumors [31]?
A: 29

Q: And the No. of tumors [32]?
A: 37

Q: And the New tumors [33]?
A: 37

Q: And the New tumors [34]?
A: 38

Q: What about the Progressed tumors [35] of the same compound?
A: 39%

Q: What about the Partial remission [36] of the same compound?
A: 6%

Q: What about the Progressed tumors [37] of the same compound?
A: 70%

Q: And the inhibition [19]?
A: 42%

Q: What about the inhibition [20] of the same compound?
A: 33%

Q: And the Partial remission [38]?
A: 10%
